H69AR inhibit – blocks growth of human H69AR lung tumor cells | viability, % at 10 µM | actives 6% (n = 85,000) | H69AR lung tumor viability, ATP luminescence, 72 h; active compounds read low | AID 598;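 active = viability at or below 40%; inactive = viability above 40%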;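 note: multidrug resistant small cell line overexpressing MRP-1 efflux transporter; 100% = mean luminescence of untreated control wells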
HCT116 PTEN-null – growth suppressors of cells with PTEN tumor suppressor deletion. AID 827. viability, % at 10 µM. actives 1.2% (n = 140,000). HCT116 PTEN-null viability, CellTiter-Glo, 60 h; active compounds read low;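 active = viability at or below a set limit, 4 SD under the median of all tested compounds, cut at about 3.7% in these data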;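 note: PTEN knockout HCT116 line with beta catenin targeted HCT116 as companion control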
HUVEC prolif 384 – human endothelial cell proliferation inhibition; viability, % at 10 µM (by protocol); actives 1.1% (n = 86,000); HUVEC proliferation, CellTiter-Glo luminescence, 72 h; active compounds read low; AID 648;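 active = viability at or below 30%; inactive = viability above 30%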;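 note: 100% = median luminescence of DMSO-only cell control wells on each plate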
bCat KO growth – beta-catenin-lacking colon tumor cell growth suppression. actives 1.5% (n = 140,000). HCT116 beta-catenin knockout viability, CellTiter-Glo, 60 h; active compounds read low. viability, % at 10 µM. AID 818;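 active = viability at or under a set limit, the compound median less 4 SD, cut at about 6% in these data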;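 note: 0% = Hyamine 1622 control at 20 µM and 100% = untreated cell control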
Lung fibro prol – blocks proliferation of human lung fibroblasts; LL 47 human lung fibroblast viability, ATP luminescence; active compounds read low; viability, % at 10 µM; actives 1.1% (n = 85,000);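 active = viability at or below 50% in the single dose screen; inactive = viability above 50%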;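 note: compound exposure lasted 72 h before the ATP readout; 100% = median luminescence of untreated cell-only wells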
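Times – overnight cell rest, 72 h compound treatment at 37 °C · Test system – human lung fibroblast line LL 47, low passage · Amount – 1,150 cells in each well · Controls – cell-only wells, no compound · Doses – 0.1% DMSO in all compound wells · Measured by – CellTiter-Glo luminescence · Buffer or medium – IMEM plus 15% FBS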
* marks the source's active call; other numbers are inactive results. This is one part of a sample in which hits are shown more often than they occur.

What do the screens show for `Cc1cc(=O)n2[nH]c(C)c(-c3ccc(Cl)cc3)c2n1`?
H69AR inhibit: 36*; HCT116 PTEN-null: 18; HUVEC prolif 384: 71; bCat KO growth: 21; Lung fibro prol: 78

How did N#CC1=C(N)C(C#N)(C#N)[C@H](c2ccoc2)[C@H]2CN(Cc3ccccc3)CC=C12 do in these assays?
H69AR inhibit: 4.0*; HCT116 PTEN-null: 85; HUVEC prolif 384: 39; bCat KO growth: 89; Lung fibro prol: 69

How did O=C1c2cccc3c([N+](=O)[O-])ccc(c23)C(=O)N1c1ccc(Cl)cn1 do in these assays?
HCT116 PTEN-null: 1.6*; bCat KO growth: 1.8*

What do the screens show for `Cc1ccc(Cl)cc1N1CCN(CC(=O)NC2CCCc3ccccc32)CC1` (stereo not drawn)?
HCT116 PTEN-null: 44; bCat KO growth: 52

Results for COc1cccc(CN(CC(=O)NC2CCCC2)C(=O)Cn2nnc(-c3cccs3)n2)c1 ?
H69AR inhibit: 79; HCT116 PTEN-null: 91; HUVEC prolif 384: 96; bCat KO growth: 95; Lung fibro prol: 99

What do the screens show for `CCCCNC(=O)CSc1nc2ccc(N3CCOCC3)cc2c(=O)n1CCc1ccccc1`?
H69AR inhibit: 8.9*; HCT116 PTEN-null: 75; HUVEC prolif 384: 26*; bCat KO growth: 92; Lung fibro prol: 72

How did COC(=O)c1[nH]c(C)c(/C(O)=C2\C(=O)C(=O)N(CCN(C)C)C2c2cccs2)c1C (stereo not drawn) do in these assays?
HCT116 PTEN-null: 103; bCat KO growth: 98

What do the screens show for `COc1ccc2cc3c(N)nn(C(=O)Cc4ccccc4OC)c3nc2c1`?
H69AR inhibit: 46; HCT116 PTEN-null: 17; HUVEC prolif 384: 28*; bCat KO growth: 20; Lung fibro prol: 68

Results for COc1cccc(-n2nnnc2SCC(=O)Nc2ccc(C(C)=O)cc2)c1 ?
H69AR inhibit: 99; HCT116 PTEN-null: 94; HUVEC prolif 384: 108; bCat KO growth: 85; Lung fibro prol: 104

Results for CCOc1ccccc1C(=O)Nc1ccc2nc(N3CCN(c4ncccn4)CC3)cc(C)c2c1 ?
H69AR inhibit: 0.5*; HUVEC prolif 384: 6.2*; Lung fibro prol: 55

How did O=C(c1ccc(Cl)cc1)c1c[nH]cc1-c1ccccc1 do in these assays?
H69AR inhibit: 102; HCT116 PTEN-null: 100; HUVEC prolif 384: 97; bCat KO growth: 101; Lung fibro prol: 104

What do the screens show for `CCCCN1C(=O)C(NC(C)=O)c2cc(Br)ccc21` (stereo not drawn)?
H69AR inhibit: 24*; HCT116 PTEN-null: 65; HUVEC prolif 384: 95; bCat KO growth: 62; Lung fibro prol: 100

Results for CCn1c(SCC(=O)N2CCCc3ccccc32)nnc1-c1c[nH]c2ccccc12 ?
H69AR inhibit: 23*; HCT116 PTEN-null: 82; HUVEC prolif 384: 95; bCat KO growth: 94; Lung fibro prol: 108

Results for COc1cccc(-n2nnc3c(=O)n(CC(=O)N4CCC(Cc5ccccc5)CC4)cnc32)c1 ?
H69AR inhibit: 30*; HCT116 PTEN-null: 68; HUVEC prolif 384: 75; bCat KO growth: 66; Lung fibro prol: 94

How did CCOC(=O)c1ccc(N/C=C/C(=O)c2ccco2)cc1 do in these assays?
H69AR inhibit: 17*; HCT116 PTEN-null: 59; HUVEC prolif 384: 95; bCat KO growth: 60; Lung fibro prol: 107

What do the screens show for `CCCSc1ccc2nc(NC(=O)OC)[nH]c2c1`?
H69AR inhibit: 20*; HCT116 PTEN-null: 12; HUVEC prolif 384: 45; bCat KO growth: 9; Lung fibro prol: 53

What do the screens show for `O=C(COC(=O)c1n[nH]c2ccccc12)NC(=O)NC12CC3CC(CC(C3)C1)C2`?
H69AR inhibit: 17*; HCT116 PTEN-null: 1.4*; HUVEC prolif 384: 69; bCat KO growth: 22; Lung fibro prol: 81

What do the screens show for `N=c1n(CCN2CCOCC2)c2ccccc2n1CC(=O)c1ccc(Cl)c(Cl)c1`?
H69AR inhibit: 0.9*; HCT116 PTEN-null: 66; HUVEC prolif 384: 70; bCat KO growth: 63; Lung fibro prol: 82

What do the screens show for `COc1ccc(OCCn2c(NC(=O)c3ccco3)nc3ccccc32)cc1`?
H69AR inhibit: 39*; HCT116 PTEN-null: 38; HUVEC prolif 384: 78; bCat KO growth: 63; Lung fibro prol: 59

Results for Cc1nnnn1CC(=O)Nc1ccccc1[N+](=O)[O-] ?
HCT116 PTEN-null: 97; bCat KO growth: 94

Results for O=C(CC1(O)C(=O)N(C/C=C/c2ccccc2)c2ccccc21)c1ccccn1 (stereo not drawn) ?
H69AR inhibit: 24*; HCT116 PTEN-null: 10; HUVEC prolif 384: 34; bCat KO growth: 13; Lung fibro prol: 57

How did Oc1c(CN2CCc3ccccc3C2)cc(Cl)c2cccnc12 do in these assays?
H69AR inhibit: 2.0*; HCT116 PTEN-null: 3.0*; HUVEC prolif 384: 5.9*; bCat KO growth: 2.9*; Lung fibro prol: 14*

What do the screens show for `O=C(O)CC(c1cccc2ccccc12)n1cccc1` (stereo not drawn)?
H69AR inhibit: 81; HCT116 PTEN-null: 92; HUVEC prolif 384: 97; bCat KO growth: 104; Lung fibro prol: 98

How did c1coc(CNc2ncnc3sc4c(c23)CCCCC4)c1 do in these assays?
H69AR inhibit: 90; HCT116 PTEN-null: 45; HUVEC prolif 384: 92; bCat KO growth: 58; Lung fibro prol: 100

How did CC1=C(C(=O)Nc2cc(-c3cccc(F)c3)[nH]n2)C2(CCCCC2)OC1=O do in these assays?
H69AR inhibit: 32*; HCT116 PTEN-null: 74; HUVEC prolif 384: 77; bCat KO growth: 58; Lung fibro prol: 76

How did CCOc1ccc(OCC)c(NC(=O)CN2CCN(c3cccc(C)c3)CC2)c1 do in these assays?
H69AR inhibit: 71; HCT116 PTEN-null: 93; HUVEC prolif 384: 106; bCat KO growth: 88; Lung fibro prol: 98

Results for CCc1nnc2n1N=C(c1ccc(OC)cc1)CS2 ?
H69AR inhibit: 19*; HCT116 PTEN-null: 68; HUVEC prolif 384: 73; bCat KO growth: 66; Lung fibro prol: 86

How did COc1ccccc1-c1cc(C(=O)Nc2cc(C)n(Cc3ccc(Cl)cc3)n2)no1 do in these assays?
H69AR inhibit: 5.4*; HCT116 PTEN-null: 88; HUVEC prolif 384: 36; bCat KO growth: 90; Lung fibro prol: 98

What do the screens show for `Cc1cnn(-c2ccc3nnc(-c4ccc(Br)cc4)n3n2)c1`?
H69AR inhibit: 88; HCT116 PTEN-null: 93; HUVEC prolif 384: 89; bCat KO growth: 97; Lung fibro prol: 103

How did CC(CN1CCOCC1)OC(=O)c1ccc(Br)cc1 (stereo not drawn) do in these assays?
H69AR inhibit: 0.6*; HCT116 PTEN-null: 2.4*; HUVEC prolif 384: 49; bCat KO growth: 2.8*; Lung fibro prol: 6.3*

What do the screens show for `COCCNC(=O)CS(=O)(=O)Cc1nc(-c2ccc(C)cc2)oc1C`?
H69AR inhibit: 94; HCT116 PTEN-null: 92; HUVEC prolif 384: 105; bCat KO growth: 95; Lung fibro prol: 100

What do the screens show for `C/C(=N\NC(=O)c1c(-c2ccccc2Cl)noc1C)c1cccc(NC(=O)C(C)C)c1`?
HCT116 PTEN-null: 95; bCat KO growth: 100

How did CCc1cc2cc(C)ccc2nc1SCC(=O)Nc1cc(C)on1 do in these assays?
H69AR inhibit: 63; HCT116 PTEN-null: 97; HUVEC prolif 384: 85; bCat KO growth: 85; Lung fibro prol: 93
